Measured values published in ChEMBL document CHEMBL1148948, “Biotransformation of nobiletin by Aspergillus niger and the antimutagenic activity of a metabolite, 4'-hydroxy-5,6,7,8,3'-pentamethoxyflavone” (2004).

What was measured:
Assay type in all cases: functional, Salmonella enterica subsp. enterica serovar Typhimurium
Salmonella typhimurium [1] = experiment: Inhibition of Trp-P-1-induced SOS response to alteration in DNA synthesis in Salmonella Typhimurium TA1535 carrying pSK1002 containing umuC'-lacZ fused gene; conditions: Salmonella enterica, read-out: ID50 (the source's name)
Procedure, shortened: (§1)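 S. typhimurium TA1535/pSK1002 (umuC′-′lacZ fusion on the plasmid). The overnight culture was diluted 50-fold in fresh TGA medium and grown at 37 °C to A600 0.25-0.30. SOS induction was read as β-galactosidase activity in Miller units. The S9 mix used rat liver S9 (phenobarbital/5,6-benzoflavone-pretreated males) with G-6-P, NADH and NADPH cofactors.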

Salmonella typhimurium [2] = experiment: Antimutagenic activity in Salmonella Typhimurium TA1535 carrying pSK1002 containing umuC'-lacZ fused gene assessed as suppression of MeIQ-induced SOS response to alteration in DNA synthesis at 0.1 mM measured by beta-galactosidase activity by Umu test; procedure, shortened: as §1
Salmonella typhimurium [3] = experiment: Antimutagenic activity in Salmonella Typhimurium TA1535 carrying pSK1002 containing umuC'-lacZ fused gene assessed as suppression of furyfuramide-induced SOS response to alteration in DNA synthesis at 0.1 mM measured by beta-galactosidase activity by Umu test; procedure, shortened: as §1
Salmonella typhimurium [4] = experiment: Antimutagenic activity in Salmonella Typhimurium TA1535 carrying pSK1002 containing umuC'-lacZ fused gene assessed as suppression of MeIQ-induced SOS response to alteration in DNA synthesis at 0.6 mM measured by beta-galactosidase activity by Umu test; procedure, shortened: as §1
Salmonella typhimurium [5] = experiment: Antimutagenic activity in Salmonella Typhimurium TA1535 carrying pSK1002 containing umuC'-lacZ fused gene assessed as suppression of Trp-P-1-induced SOS response to alteration in DNA synthesis at 0.05 mM measured by beta-galactosidase activity by Umu test; procedure, shortened: as §1
Salmonella typhimurium [6] = experiment: Antimutagenic activity in Salmonella Typhimurium TA1535 carrying pSK1002 containing umuC'-lacZ fused gene assessed as suppression of 0.1 j/M2 UV light-induced SOS response to alteration in DNA synthesis at 0.05 mM measured by beta-galactosidase activity by Umu test; procedure, shortened: as §1
Salmonella typhimurium [7] = experiment: Antimutagenic activity in Salmonella Typhimurium TA1535 carrying pSK1002 containing umuC'-lacZ fused gene assessed as suppression of activated MeIQ-induced SOS response to alteration in DNA synthesis at 0.1 mM measured by beta-galactosidase activity by Umu test; procedure, shortened: as §1
Salmonella typhimurium [8] = experiment: Inhibition of activated Trp-P-1-induced SOS response to alteration in DNA synthesis in Salmonella Typhimurium TA1535 carrying pSK1002 containing umuC'-lacZ fused gene at 0.6 mM; parameters: scale not given: the % may be the effect or the level left; procedure, shortened: as §1
Salmonella typhimurium [9] = experiment: Antimutagenic activity in Salmonella Typhimurium TA1535 carrying pSK1002 containing umuC'-lacZ fused gene assessed as suppression of activated MeIQ-induced SOS response to alteration in DNA synthesis at 0.6 mM measured by beta-galactosidase activity by Umu test; procedure, shortened: as §1
Salmonella typhimurium [10] = experiment: Antimutagenic activity in Salmonella Typhimurium TA1535 carrying pSK1002 containing umuC'-lacZ fused gene assessed as suppression of Trp-P-1-induced SOS response to alteration in DNA synthesis at 0.1 mM measured by beta-galactosidase activity by Umu test; procedure, shortened: as §1
Salmonella typhimurium [11] = experiment: Antimutagenic activity in Salmonella Typhimurium TA1535 carrying pSK1002 containing umuC'-lacZ fused gene assessed as suppression of activated MeIQ-induced SOS response to alteration in DNA synthesis at 0.05 mM measured by beta-galactosidase activity by Umu test; procedure, shortened: as §1
Salmonella typhimurium [12] = experiment: Antimutagenic activity in Salmonella Typhimurium TA1535 carrying pSK1002 containing umuC'-lacZ fused gene assessed as suppression of 0.1 j/M2 UV light-induced SOS response to alteration in DNA synthesis at 0.6 mM measured by beta-galactosidase activity by Umu test; procedure, shortened: as §1
Salmonella typhimurium [13] = experiment: Inhibition of activated MeIQ-induced SOS response to alteration in DNA synthesis in Salmonella Typhimurium TA1535 carrying pSK1002 containing umuC'-lacZ fused gene; conditions: Salmonella enterica, read-out: ID50 (the source's name); procedure, shortened: as §1
Salmonella typhimurium [14] = experiment: Inhibition of Trp-P-1-induced SOS response to alteration in DNA synthesis in Salmonella Typhimurium TA1535 carrying pSK1002 containing umuC'-lacZ fused gene at 0.6 mM; parameters: scale not given: the % may be the effect or the level left; procedure, shortened: as §1
Salmonella typhimurium [15] = experiment: Antimutagenic activity in Salmonella Typhimurium TA1535 carrying pSK1002 containing umuC'-lacZ fused gene assessed as suppression of furyfuramide-induced SOS response to alteration in DNA synthesis at 0.05 mM measured by beta-galactosidase activity by Umu test; procedure, shortened: as §1
Salmonella typhimurium [16] = experiment: Antimutagenic activity in Salmonella Typhimurium TA1535 carrying pSK1002 containing umuC'-lacZ fused gene assessed as suppression of activated Trp-P-1-induced SOS response to alteration in DNA synthesis at 0.6 mM measured by beta-galactosidase activity by Umu test; procedure, shortened: as §1
Salmonella typhimurium [17] = experiment: Antimutagenic activity in Salmonella Typhimurium TA1535 carrying pSK1002 containing umuC'-lacZ fused gene assessed as suppression of activated Trp-P-1-induced SOS response to alteration in DNA synthesis at 0.3 mM measured by beta-galactosidase activity by Umu test; procedure, shortened: as §1
Salmonella typhimurium [18] = experiment: Inhibition of furyfuramide-induced SOS response to alteration in DNA synthesis in Salmonella Typhimurium TA1535 carrying pSK1002 containing umuC'-lacZ fused gene at 0.6 mM; parameters: scale not given: the % may be the effect or the level left; procedure, shortened: as §1

Molecule `COc1cc(-c2cc(=O)c3c(OC)c(OC)c(OC)c(OC)c3o2)ccc1O` has an IC50 (Salmonella typhimurium [1]) of 160 µM, an Activity (Salmonella typhimurium [2]) of 232.6 Miller_unit and an Activity (Salmonella typhimurium [3]) of 511.2 Miller_unit. The Activity (Salmonella typhimurium [4]) was 163.9 Miller_unit, the Activity (Salmonella typhimurium [5]) was 299.6 Miller_unit and the Activity (Salmonella typhimurium [6]) was 574.1 Miller_unit. For the same molecule, the Activity (Salmonella typhimurium [7]) was 376.3 Miller_unit, the Activity (Salmonella typhimurium [8]) was 76.4% and the Activity (Salmonella typhimurium [9]) was 224.2 Miller_unit. The Activity (Salmonella typhimurium [10]) was 285.4 Miller_unit, the Activity (Salmonella typhimurium [11]) was 394 Miller_unit and the Activity (Salmonella typhimurium [12]) was 495.7 Miller_unit. For the same molecule, the IC50 (Salmonella typhimurium [13]) was 300 µM, the Activity (Salmonella typhimurium [14]) was 72.4% and the Activity (Salmonella typhimurium [15]) was 551.2 Miller_unit. For the same molecule, the Activity (Salmonella typhimurium [16]) was 118.5 Miller_unit, the Activity (Salmonella typhimurium [17]) was 182.4 Miller_unit and the Activity (Salmonella typhimurium [18]) was 28.7%.
